Among the data in ChEMBL document CHEMBL1144780, “Synthesis and SAR of new pyrrolo[2,1-f][1,2,4]triazines as potent p38 alpha MAP kinase inhibitors” (Bioorg Med Chem Lett, 2008) are IC50, inhibition in vivo and Ki values, retold here.

Each structure is given as a SMILES string.

The target in experiment [1] is Mitogen-activated protein kinase 14 (Homo sapiens, UniProt Q16539). Nature of the experiment: Inhibition of p38alpha.
The next experiment relates to PBMC. Nature of the experiment: Inhibition of LPS-stimulated TNFalpha production in human PBMCs. The experiment is classed as functional, cell-based. An outline of the steps:
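PBMCs from heparinized healthy-volunteer blood isolated by Ficoll-Hypaque and resuspended at 5 × 10⁶/mL in RPMI with 10% FBS. Cells preincubated with compound for 5 min at rt, then stimulated with LPS (200 ng/mL stock) for 6 h at 37 °C. TNF-α in medium measured by ELISA. IC50 derived by linear regression.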

For a further experiment, the system named is Mus musculus. The experiment is described as follows: Inhibition of LPS-induced TNFalpha production in BALB/c mouse at 10 mg/kg, po relative to control. The experiment is classed as functional. An outline of the steps: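 Female BALB/c mice, 6–8 weeks old, n = 8 per group, given 10 mg/kg by oral gavage in PEG 300; vehicle controls received PEG300 alone. LPS (E. coli O111:B4, 50 µg/kg) given ip 30 min after dosing. Blood taken 90 min after LPS and serum TNF-α measured by ELISA. Inhibition relative to vehicle, means SD, ANOVA.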

Sequence of Mitogen-activated protein kinase 14 (Q16539 whole entry): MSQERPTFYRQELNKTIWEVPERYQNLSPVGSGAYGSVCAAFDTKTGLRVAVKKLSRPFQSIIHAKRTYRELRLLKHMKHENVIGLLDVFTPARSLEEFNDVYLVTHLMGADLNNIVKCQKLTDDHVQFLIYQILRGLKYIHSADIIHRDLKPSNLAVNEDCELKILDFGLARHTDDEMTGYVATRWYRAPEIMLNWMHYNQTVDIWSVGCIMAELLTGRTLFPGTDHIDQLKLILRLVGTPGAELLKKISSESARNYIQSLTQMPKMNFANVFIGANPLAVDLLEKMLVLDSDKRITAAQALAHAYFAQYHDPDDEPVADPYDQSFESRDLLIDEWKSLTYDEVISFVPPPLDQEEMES

Turning to `CCNC(=O)c1cn2ncnc(Nc3cc(NC(=O)c4cccc(N5CCN(C)CC5)c4)ccc3C)c2c1C`, in experiment [1], half-maximal inhibition (IC50) required 924 nM.

For `CCNC(=O)c1cn2ncnc(Nc3cc(NC(=O)c4cccc(N5CCOCC5)c4)ccc3C)c2c1C`, the IC50 (usually the concentration that gives 50% inhibition) in the experiment with PBMC worked out at 45 nM. In addition, the inhibition in vivo – broadly, how much of the control response was suppressed – at 10 mg/kg with Mus musculus stood at 84%. In experiment [1], the affinity corresponds to a Ki of 0.98 nM.

For the compound `Cc1ccc(NC(=O)c2cc(F)cc(N3CCOCC3)c2)cc1Nc1ncnn2cc(C(=O)NCCN(C)C)c(C)c12`, the values for the IC50 (with PBMC; in experiment [1]) were 18 nM and 10 nM, respectively.

In the case of `Cc1ccc(NC(=O)c2ccnc(N3CCOCC3)c2)cc1Nc1ncnn2cc(C(=O)N[C@@H](C)c3ccccc3)c(C)c12`, the IC50 in the experiment on PBMC amounted to 43 nM. Testing at 10 mg/kg with Mus musculus gave an inhibition in vivo of 89%.

`Cc1ccc(NC(=O)c2ccc(C#N)cc2)cc1Nc1ncnn2cc(C(=O)N[C@@H](C)c3ccccc3)c(C)c12`: in the experiment on PBMC, inhibition was half-maximal at 11 nM (IC50). Moreover, the Ki (as a rule, the equilibrium dissociation constant of an inhibitor or competing ligand from its target) in experiment [1] was 3.4 nM.

As for `Cc1ccc(NC(=O)c2c(Cl)cccc2Cl)cc1Nc1ncnn2cc(C(=O)N[C@@H](C)c3ccccc3)c(C)c12`, in experiment [1], the IC50 is more than 1000 nM.

Take `CCOC(=O)c1cn2ncnc(Nc3cc(NC(=O)c4cc(F)cc(N5CCOCC5)c4)ccc3C)c2c1C`: the IC50 in the experiment with PBMC was 4 nM; in experiment [1], 2 nM.

On to `Cc1ccc(NC(=O)c2cc(F)cc(N3CCOCC3)c2)cc1Nc1ncnn2cc(C(=O)N(C)C)c(C)c12`, for which the figures for the IC50 (in the experiment with PBMC; in experiment [1]) were 212 nM and 63 nM, respectively.

With `CNC(=O)c1cn2ncnc(Nc3cc(NC(=O)c4cc(F)cc(N5CCOCC5)c4)ccc3C)c2c1C`, the IC50 with PBMC stood at 14 nM; in experiment [1], 4 nM.

For the compound `Cc1ccc(NC(=O)c2cc(F)cc(N3CCOCC3)c2)cc1Nc1ncnn2cc(C(N)=O)c(C)c12`, the IC50 in the experiment on PBMC stood at 19 nM; in experiment [1], 3 nM.

For the compound `Cc1ccc(NC(=O)c2cc(F)cc(N3CCOCC3)c2)cc1Nc1ncnn2cc(C(=O)O)c(C)c12`, the IC50 is more than 1000 nM in the experiment with PBMC and 1 nM in experiment [1].

On to `CCNC(=O)c1cn2ncnc(Nc3cc(NC(=O)c4ccc(C#N)cc4)ccc3C)c2c1C`, for which the half-inhibitory concentration (IC50) with PBMC stood at 46 nM; in experiment [1] it was 23 nM.

Take `Cc1ccc(NC(=O)c2ccccc2)cc1Nc1ncnn2cc(C(=O)N[C@@H](C)c3ccccc3)c(C)c12`: the IC50 is 52 nM with PBMC and 19 nM in experiment [1].

On to `Cc1ccc(NC(=O)c2cc(F)cc(N3CCOCC3)c2)cc1Nc1ncnn2cc(C(=O)NC(C)C)c(C)c12`, for which the 50% inhibitory concentration (IC50) in the experiment on PBMC came to 6 nM; in experiment [1], 5 nM.

Compound `Cc1ccc(NC(=O)c2cc(F)cc(N3CCOCC3)c2)cc1Nc1ncnn2cc(C(=O)N[C@@H](C)c3ccccc3)c(C)c12` showed an IC50 in the experiment on PBMC of 2 nM. Further, the inhibitory constant (Ki) in experiment [1] is 0.54 nM.

Consider `COC[C@H](C)NC(=O)c1cn2ncnc(Nc3cc(NC(=O)c4ccc(C#N)cc4)ccc3C)c2c1C`, for which, in the experiment on PBMC, the IC50 came to 65 nM.

Turning to `Cc1ccc(NC(=O)c2cc(F)cc(N3CCOCC3)c2)cc1Nc1ncnn2ccc(C)c12`, the results for the concentration for half-maximal inhibition (IC50) (with PBMC; in experiment [1]) were 98 nM and 27 nM, respectively.

The compound `CCNC(=O)c1cn2ncnc(Nc3cc(NC(=O)c4cc(F)cc(N5CCOCC5)c4)ccc3C)c2c1C` gave an IC50 in the experiment on PBMC of 2 nM. The same compound returned a Ki in experiment [1] of 0.42 nM.

Take `CCNC(=O)c1cn2ncnc(Nc3cc(NC(=O)c4ccnc(N5CCOCC5)c4)ccc3C)c2c1C`: the IC50 in the experiment with PBMC is 287 nM; in experiment [1], 2 nM.

Regarding `Cc1ccc(C(=O)Nc2ccc(C)c(Nc3ncnn4cc(C(=O)N[C@@H](C)c5ccccc5)c(C)c34)c2)cc1`, the IC50 is 313 nM with PBMC and 13 nM in experiment [1].

In experiment [1], `Cc1ccc(NC(=O)c2cc(C(F)(F)F)cc(C(F)(F)F)c2)cc1Nc1ncnn2cc(C(=O)N[C@@H](C)c3ccccc3)c(C)c12` registered an IC50 of more than 1000 nM.

Regarding `CCNC(=O)c1cn2ncnc(Nc3cc(NC(=O)c4cccc(N5CCCC5=O)c4)ccc3C)c2c1C`, the IC50 stood at 633 nM in the experiment with PBMC and 16 nM in experiment [1].

`CCNC(=O)c1cn2ncnc(Nc3cc(NC(=O)c4cccc(-n5ccnc5)c4)ccc3C)c2c1C`: the IC50 with PBMC was 126 nM; in experiment [1] it was 7 nM.

Consider `Cc1cccc(C(=O)Nc2ccc(C)c(Nc3ncnn4cc(C(=O)N[C@@H](C)c5ccccc5)c(C)c34)c2)c1`, for which the IC50 turned out to be 259 nM in the experiment on PBMC and 94 nM in experiment [1].

With `Cc1ccc(NC(=O)c2cccc(C(F)(F)F)c2)cc1Nc1ncnn2cc(C(=O)N[C@@H](C)c3ccccc3)c(C)c12`, the IC50 with PBMC turned out to be 72 nM; in experiment [1] it was 32 nM.

`Cc1ccc(NC(=O)c2cccc(N3CCOCC3)c2)cc1Nc1ncnn2cc(C(=O)N[C@@H](C)c3ccccc3)c(C)c12`: in the experiment with PBMC, 29 nM corresponded to half-maximal inhibition (IC50). For the same compound, the inhibition in vivo at 10 mg/kg in the experiment on Mus musculus turned out to be 87%.

`COC[C@H](C)NC(=O)c1cn2ncnc(Nc3cc(NC(=O)c4cccc(N5CCOCC5)c4)ccc3C)c2c1C`: the IC50 with PBMC is 29 nM; in experiment [1] it was 12 nM.

As for `CCNC(=O)c1cn2ncnc(Nc3cc(NC(=O)c4cccc(-n5cccn5)c4)ccc3C)c2c1C`, 123 nM corresponded to half-maximal inhibition in experiment [1] (IC50).

`Cc1ccc(NC(=O)c2ccncc2)cc1Nc1ncnn2cc(C(=O)N[C@@H](C)c3ccccc3)c(C)c12`: the IC50 in the experiment on PBMC came to 117 nM; in experiment [1], 14 nM.

Turning to `CCCNC(=O)c1cn2ncnc(Nc3cc(NC(=O)c4cc(F)cc(N5CCOCC5)c4)ccc3C)c2c1C`, the IC50 turned out to be 4 nM with PBMC and 5 nM in experiment [1].

Regarding `Cc1ccc(NC(=O)c2cc(F)cc(N3CCOCC3)c2)cc1Nc1ncnn2cc(C(=O)N[C@H](C)c3ccccc3)c(C)c12`, the IC50 was determined as 48 nM in the experiment on PBMC and 23 nM in experiment [1].

In experiment [1], `COC[C@H](C)NC(=O)c1cn2ncnc(Nc3cc(NC(=O)c4cc(F)cc(N5CCOCC5)c4)ccc3C)c2c1C` (stereo in doubt; 16) registered an IC50 of 2 nM.

`COC[C@H](C)NC(=O)c1cn2ncnc(Nc3cc(NC(=O)c4cc(F)cc(N5CCOCC5)c4)ccc3C)c2c1C` (stereo in doubt; 39): the IC50 with PBMC amounted to 7 nM; in experiment [1], 2 nM.
